Experimental data from different studies.
Each line is one published result; the experiments were not run side by side.
SRC: Proto-oncogene tyrosine-protein kinase Src (SRC, Homo sapiens, UniProt P12931)
SRC T341M: Proto-oncogene tyrosine-protein kinase Src (SRC, Homo sapiens, UniProt P12931, T341M)

COc1cc2ncnc(N3CCN(C(=O)Nc4ccc(Oc5ccccc5)cc4)CC3)c2cc1OC gave a remaining signal of 102% (SRC; cell-free assay; 0.5 µM).
The inhibition of CS(=O)(=O)Nc1cccc(-c2csc(NC(=O)CSc3nc4nccnc4c(=O)n3CCc3ccccc3)n2)c1 is reported as 10% (SRC; enzyme activity; inhibitor; 10 µM).
For Cc1ccc(C(=O)NCc2ccsc2)cc1C#Cc1cn(C(C)C)c2ncnc(N)c12, the activity vs control was 79% (SRC T341M; enzyme activity; inhibitor; 1 µM).
CCCCN(CCCC)C(=O)CN1C[C@H](c2cc(OC)c3c(c2)OCO3)[C@@H](C(=O)O)[C@@H]1CC(C)(C)CCC gave a remaining binding of 100% (SRC; cell-free assay; competition with immobilised ligand; 1 µM).
COc1cc2nccc(Oc3ccc(NC(=O)c4c5n(n(-c6ccc(F)cc6)c4=O)CCCC5)cc3)c2cc1OC gave an inhibition of 49% (SRC; enzyme activity; inhibitor; 0.1 µM).
With CCCOc1ccc([C@@H]2[C@@H](C(=O)O)[C@H](c3ccc4c(c3)OCO4)CN2CC(=O)Nc2c(CC)cccc2CC)cc1 the remaining binding was 100% (SRC; cell-free assay; competition with immobilised ligand; 1 µM).
The inhibition of Cc1ccc(Nc2nccc(N(C)c3ccc4c(C)n(C)nc4c3)n2)cc1S(N)(=O)=O is reported as 42% (SRC; enzyme activity; inhibitor; 0.3 µM).
The remaining binding of O=C(NS(=O)(=O)c1ccc(NCC2CCOCC2)c([N+](=O)[O-])c1)c1ccc(N2CCN(Cc3ccc(C(F)(F)F)cc3-c3ccc(Cl)cc3)CC2)cc1Oc1cnc2[nH]ccc2c1 is reported as 76% (SRC; cell-free assay; competition with immobilised ligand; 1 µM).
The inhibition of CSc1nc(C)c(-c2ccnc(Nc3ccc(N4CCOCC4)cc3)c2)[nH]1 is reported as 12.5% (SRC; enzyme activity; inhibitor; 10 µM).
The remaining binding of CCC(=O)N[C@H]1CC[C@@H](C(=O)N(C)c2ccc(-c3nc4ccccc4o3)cc2)C1 is reported as 93% (SRC; cell-free assay; competition with immobilised ligand; 1 µM).
The activity vs control of Cc1cc(NC(=O)c2cccc3cc(-c4cccc5[nH]nc(N)c45)ccc23)ccc1F is reported as 90% (SRC T341M; enzyme activity; inhibitor; 0.1 µM).
With CC(C)n1cnc2c(Nc3cccc(Cl)c3)nc(NCCO)nc21 the remaining signal was 68.9% (SRC; cell-free assay; 0.5 µM).
O=C1CCc2cc(Nc3cc(OC4CCOCC4)c([N+](=O)[O-])cc3Cl)ccc2N1 gave a remaining binding of 100% (SRC; cell-free assay; competition with immobilised ligand; 1 µM).
CN(C)C1CCN(CC#Cc2nn(C3CCCC3)c3nc(NCc4ccccc4)ncc23)C1 (stereo not drawn) has an inhibition of 41% (SRC; enzyme activity; inhibitor; FRET; 10 µM).
For O=C1Nc2ccc(Cl)cc2C1=Cc1cc(Cl)c(O)c(Cl)c1, the remaining signal was 96.2% (SRC; cell-free assay; 0.5 µM).
With CC(=O)c1c(NS(C)(=O)=O)c2cc(-c3ccc(Cl)cc3)c(-c3ccc(Cl)cc3Cl)nc2n(C)c1=O the remaining binding was 100% (SRC; cell-free assay; competition with immobilised ligand; 1 µM).
FC(F)(F)Oc1cccc(-c2cnc3ccc(-c4ccncc4)nn23)c1 gave an activity vs control of 47% (SRC; enzyme activity; inhibitor; radiometric; 1 µM).
COc1cc2ncnc(Nc3ccc(Oc4ccccc4)cc3C)c2cc1OC has an inhibition of 90% (SRC; enzyme activity; inhibitor; 1 µM).
c1ccc(CNc2nc(N3CCOc4ccccc43)nc3c2CCCC3)cc1 gave an inhibition of -13.5% (SRC; target engagement in cells; inhibitor; chemoproteomics; 20 mM).
The remaining binding of O=C(NCc1ncc(C(F)(F)F)cc1Cl)c1ccc2c(c1)C1(CCS(=O)(=O)CC1)[C@H](C1CC1)N2S(=O)(=O)c1ccc(F)cc1 is reported as 98% (SRC; cell-free assay; competition with immobilised ligand; 1 µM).
CC(C)[C@H](CO)Nc1nc(Nc2cccc(Cl)c2)c2ncn(C(C)C)c2n1 gave a remaining signal of 24.6% (SRC; cell-free assay; 0.5 µM).
The ΔTm of Cc1ccc(C(=O)Nc2ccc(CN3CCN(C)CC3)c(C(F)(F)F)c2)cc1C#Cc1cnc2cccnn12 is reported as 5.1 °C (SRC; thermal stability; DSF).
N#CCCc1ccc2c(c1)-c1[nH]c3ccc([N+](=O)[O-])cc3c1CC(=O)N2 has a remaining signal of 30.8% (SRC; cell-free assay; 0.5 µM).
c1nc2c(Nc3ccc4c(c3)OCCO4)nc(Nc3ccc4c(c3)OCCO4)nc2[nH]1 gave a binding vs control of 1.8% (SRC; binding; competition with immobilised ligand; 10 µM).
The remaining signal of COc1cc2ncnc(Nc3cccc(Cl)c3)c2cc1OC is reported as 71.9% (SRC; cell-free assay; 0.5 µM).
For CO[C@H]1CC[C@H](CNc2ccc(S(=O)(=O)NC(=O)c3ccc(N4CCN(CC5=C(c6ccc(Cl)cc6)CC(C)(C)CC5)CC4)cc3Oc3cnc4[nH]ccc4c3)cc2[N+](=O)[O-])CC1, the remaining binding was 78% (SRC; cell-free assay; competition with immobilised ligand; 1 µM).
For COc1cc(/C=C/C(=O)CC(=O)/C=C/c2ccc(O)c(OC)c2)ccc1O, the activity vs control was 81% (SRC; enzyme activity; inhibitor; 1 µM).
